Laboratory results: ChEMBL document CHEMBL1137010, “Improved peptide prodrugs of 5-ALA for PDT: rationalization of cellular accumulation and protoporphyrin IX production by direct determination of cellular prodrug uptake and prodrug metabolization” (J Med Chem, 2009)
The source made the active and inactive calls. The rule behind the calls is not given here.

Tests used:
[1] = Chromatographic hydrophobicity index in acetonitrile solution under isocratic conditions at pH 6.8; assay type: physicochemical
Outline: (§1)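 RP-HPLC on a C18 column at 35 °C, 0.7 mL/min. Mobile phase was CH3CN or CH3OH with 50 mM aq ammonium formate (pH 6.8). […], with t0 from uracil and tR measured in duplicate. Six isocratic compositions were chosen so that −1.5 < log k < 0.6, and the index was derived from the linear log k versus organic-fraction relation.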

[2] = Chromatographic hydrophobicity index in methanol solution under isocratic conditions at pH 6.8; assay type: physicochemical; outline: as §1
PAM212 [3] = test: Drug uptake in mouse PAM212 cells assessed as intracellular 5-aminolaevulinic acid level per mg of protein at 0.1 mM after 4 hrs; assay type: ADME, cell-based; settings: pam212, 4 h, 100 µM
PAM212 [4] = test: Drug uptake in mouse PAM212 cells assessed as PpIX production per mg of protein at 0.1 mM after 4 hrs; assay type: ADME, cell-based; settings: pam212, 4 h, 100 µM
Outline: (§2)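 Cells (PAM212; A549 in F12K; Caco-2 in EMEM, 37 °C, 5% CO2) were seeded in 100 mm dishes and grown 48 h at 37 °C. After PBS washing they were incubated 4 h at 37 °C with 0.1 or 1 mM drug, washed, lysed 15 min and scraped, then centrifuged at 1800 g for 10 min. Supernatant PpIX was read by fluorescence (410/635 nm) against a PpIX standard curve and normalized to protein by BCA.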

PAM212 [5] = test: Drug uptake in mouse PAM212 cells assessed as intracellular 5-aminolaevulinic acid level per mg of protein at 1 mM after 4 hrs; assay type: ADME, cell-based; settings: pam212, 4 h, 1000 µM
PAM212 [6] = test: Drug uptake in mouse PAM212 cells assessed as PpIX production per mg of protein at 1 mM after 4 hrs; assay type: ADME, cell-based; settings: pam212, 4 h, 1000 µM; outline: as §2
PAM212 [7] = test: Drug uptake in mouse PAM212 cells assessed as enhanced PpIX fluorescence at 0.1 mM after 4 hrs; assay type: ADME, cell-based; settings: pam212, 4 h, 100 µM
Outline: (§3)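 PAM212 cells were seeded 5 × 10^4/well, grown 48 h, PBS-washed and incubated with drug at 0.01 or 0.1 mM in serum-free medium for 4 or 6 h. Untreated wells gave background and ALA wells served as reference. Well fluorescence: excitation 410 nm, emission 635 nm, scans 600–750 nm. Mean intensity (arbitrary units) after control subtraction, calibrated against rhodamine B.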

PAM212 [8] = test: Drug uptake in mouse PAM212 cells assessed as enhanced PpIX fluorescence at 0.01 mM after 4 hrs; assay type: ADME, cell-based; settings: pam212, 4 h, 10 µM; outline: as §3
A549 [9] = test: Drug uptake in human A549 cells assessed as intracellular 5-aminolaevulinic acid level per mg of protein at 0.1 mM after 4 hrs; assay type: ADME, cell-based; settings: a549, 4 h, 100 µM
A549 [10] = test: Drug uptake in human A549 cells assessed as PpIX production per mg of protein at 0.1 mM after 4 hrs; assay type: ADME, cell-based; settings: a549, 4 h, 100 µM; outline: as §2
Caco-2 [11] = test: Drug uptake in human Caco-2 cells assessed as intracellular 5-aminolaevulinic acid level per mg of protein at 1 mM after 4 hrs; assay type: ADME, cell-based; settings: caco-2, 4 h, 1000 µM
Caco-2 [12] = test: Drug uptake in human Caco-2 cells assessed as PpIX production per mg of protein at 1 mM after 4 hrs; assay type: ADME, cell-based; settings: caco-2, 4 h, 1000 µM; outline: as §2
PAM212 [13] = test: Phototoxicity against mouse PAM212 cells assessed as cell viability at 0.1 mM after 4 hrs irradiated with 2.5 J/cm2 blue light by MTT assay relative to control; assay type: functional; settings: PAM212, light or radiation study, read-out: Activity
Outline: (§4)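 PAM212 cells were seeded about 5 × 10^4/well, grown 48 h, PBS-washed and incubated 4 h with drug at 0.01, 0.1 or 1 mM. Blue light (peak 420 nm) was delivered at 2.5 J/cm², although the methods section states 1.25 J/cm². Medium was then replaced and cells kept 24 h. MTT 1 mg/mL for 3 h, DMSO, A570; survival as % of non-irradiated drug-treated controls.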

PAM212 [14] = test: Phototoxicity against mouse PAM212 cells assessed as cell viability at 0.01 mM after 4 hrs irradiated with 2.5 J/cm2 blue light by MTT assay relative to control; assay type: functional, cell-based; outline: as §4
PAM212 [15] = test: Drug uptake in mouse PAM212 cells assessed as enhanced PpIX fluorescence at 0.01 mM after 6 hrs; assay type: ADME, cell-based; settings: pam212, 6 h, 10 µM; outline: as §3
PAM212 [16] = test: Cytotoxicity against mouse PAM212 cells after 24 hrs in absence of 2.5 J/cm2 blue light by MTT assay; assay type: functional, cell-based
Outline: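 Dark toxicity. PAM212 keratinocytes (RPMI-1640, 10% FCS) were seeded about 5 × 10^4 cells/well and grown 48 h, PBS-washed, then given drug for 4 h without irradiation. Medium was replaced and cells were kept a further 24 h. MTT 1 mg/mL for 3 h, formazan dissolved in DMSO, absorbance at 570 nm.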

PAM212 [17] = test: Drug uptake in mouse PAM212 cells assessed as enhanced PpIX fluorescence at 0.1 mM after 6 hrs; assay type: ADME, cell-based; settings: pam212, 6 h, 100 µM; outline: as §3

SMILES | CHI [1] | CHI [2] | Drug uptake (PAM212 [3]) [µg/mg] | Drug uptake (PAM212 [4]) [ng/mg] | Drug uptake (PAM212 [5]) [µg/mg] | Drug uptake (PAM212 [6]) [ng/mg] | Drug uptake (PAM212 [7]) | Drug uptake (PAM212 [8]) | Drug uptake (A549 [9]) [µg/mg] | Drug uptake (A549 [10]) [ng/mg] | Drug uptake (Caco-2 [11]) [µg/mg] | Drug uptake (Caco-2 [12]) [ng/mg] | Drug uptake (PAM212 [15]) | Drug uptake (PAM212 [17]) | viability at 100 µM (PAM212 [13]) [%] | Activity (PAM212 [14]) | Activity (PAM212 [16])
COC(=O)CCC(=O)CNC(=O)[C@@H](CC(C)C)NC(C)=O | 33.89 | 50.76 | – | – | – | – | – | – | – | – | – | – | – | – | – | – | –
COC(=O)CCC(=O)CNC(=O)[C@H](NC(C)=O)C(C)C | 24.74 | 40.76 | – | – | – | – | – | – | – | – | – | – | – | – | – | – | –
CC[C@H](C)[C@H](NC(C)=O)C(=O)NCC(=O)CCC(=O)OC | 37.14 | 46.91 | 1.64 | 40.2 | 7.1 | 22.3 | – | – | – | – | – | – | – | – | – | – | –
COC(=O)CCC(=O)CNC(=O)[C@H](CC(=O)O)NC(C)=O | 19.62 | 24.27 | 0.41 | 19.1 | 1.94 | 20.2 | – | – | – | – | – | – | – | – | – | – | –
COC(=O)CCC(=O)CNC(=O)[C@@H](NC(C)=O)C(C)C | 25.64 | 41.6 | – | – | – | – | Active | – | – | – | – | – | – | – | – | – | –
COC(=O)CCC(=O)CNC(=O)[C@@H]1CCCN1C(C)=O | 18.69 | 27.47 | – | – | – | – | – | – | – | – | – | – | – | – | – | – | –
COC(=O)CCC(=O)CNC(=O)[C@H]1CCCN1C(C)=O | 18.7 | 27.34 | – | – | – | – | – | – | – | – | – | – | – | – | – | – | –
COC(=O)CCC(=O)CNC(=O)[C@@H](C)NC(C)=O | 17.3 | 17.3 | – | – | – | – | – | – | – | – | – | – | – | – | – | – | –
COC(=O)CCC(=O)CNC(=O)[C@H](CO)NC(C)=O | 14.61 | 36.43 | 0.5 | 33.9 | 2.17 | 222 | – | – | – | – | – | – | – | – | – | – | –
COC(=O)CCC(=O)CNC(=O)[C@H](C)NC(C)=O | 14.18 | 17.08 | 0.88 | 10.9 | 3.93 | 12.9 | Active | Active | – | – | – | – | Active | – | 3 | – | inactive
COC(=O)CCC(=O)CNC(=O)[C@H](CCC(=O)O)NC(C)=O | 23.14 | 35.01 | 1.2 | 165 | 5.04 | 276 | Active | – | – | – | – | – | – | Active | 3 | – | inactive
COC(=O)CCC(=O)CNC(=O)[C@H](CC(C)C)NC(C)=O | 36.67 | 50.92 | 2.8 | 276 | 12.2 | 290 | Active | Active | 0.2 | 5.91 | 6.54 | 612 | Active | Active | 3 | – | inactive
COC(=O)CCC(=O)CNC(=O)[C@H](CCCCN)NC(C)=O | 8.48 | 13.61 | 0.68 | 13.2 | 3.06 | 20.2 | – | – | – | – | – | – | – | – | – | – | –
COC(=O)CCC(=O)CNC(=O)CNC(C)=O | 10.31 | 18.77 | – | – | – | – | – | – | – | – | – | – | – | – | – | – | –
COC(=O)CCC(=O)CNC(=O)[C@H](CCSC)NC(C)=O | 28.89 | 41.4 | 3.28 | 315 | 13.2 | 295 | Active | Active | – | – | – | – | Active | Active | 3 | Active | inactive
NCC(=O)CCC(=O)O [AMINOLEVULINIC ACID] | – | – | 0.81 | 108 | 3.41 | 310 | – | – | 0.08 | 39.9 | 2.66 | 603 | – | – | 11 | inactive | –

The next lines start with results.

CHI [1] | CHI [2] | Drug uptake (PAM212 [3]) [µg/mg] | Drug uptake (PAM212 [4]) [ng/mg] | Drug uptake (PAM212 [5]) [µg/mg] | Drug uptake (PAM212 [6]) [ng/mg] | Drug uptake (PAM212 [7]) | Drug uptake (PAM212 [8]) | Drug uptake (A549 [9]) [µg/mg] | Drug uptake (A549 [10]) [ng/mg] | Drug uptake (Caco-2 [11]) [µg/mg] | Drug uptake (Caco-2 [12]) [ng/mg] | Drug uptake (PAM212 [15]) | Drug uptake (PAM212 [17]) | SMILES | viability at 100 µM (PAM212 [13]) [%] | Activity (PAM212 [14]) | Activity (PAM212 [16])
34.14 | 40.73 | – | – | – | – | – | – | – | – | – | – | – | – | COC(=O)CCC(=O)CNC(=O)[C@H](Cc1ccc(O)cc1)NC(C)=O | – | – | –
37.71 | 52.62 | 1.07 | 4.57 | 4.35 | -2.99 | – | – | – | – | – | – | – | – | COC(=O)CCC(=O)CNC(=O)[C@@H](Cc1ccccc1)NC(C)=O | – | – | –
37.32 | 22.08 | – | – | – | – | – | – | – | – | – | – | – | – | COC(=O)CCC(=O)CNC(=O)[C@@H](Cc1c[nH]c2ccccc12)NC(C)=O | – | – | –
56.64 | 97.31 | 4.14 | 284 | 18.9 | 247 | Active | Active | 1.63 | 10.1 | 14.8 | 480 | – | – | CCCCCCOC(=O)CCC(=O)CNC(=O)[C@H](Cc1ccccc1)NC(C)=O | 3 | Active | –
37.35 | 22.08 | 2.41 | 26.6 | 10.3 | 38.9 | – | – | 0.23 | -0.02 | 8.35 | -5.9 | – | – | COC(=O)CCC(=O)CNC(=O)[C@H](Cc1c[nH]c2ccccc12)NC(C)=O | – | – | –
38.26 | 79.03 | – | – | – | – | Active | Active | – | – | – | – | – | – | COCCOC(=O)CCC(=O)CNC(=O)[C@H](Cc1ccccc1)NC(C)=O | – | – | –
38.88 | 58.35 | – | – | – | – | Active | Active | – | – | – | – | – | – | COCCOCCOC(=O)CCC(=O)CNC(=O)[C@H](Cc1ccccc1)NC(C)=O | – | – | –
53.22 | 110.53 | – | – | – | – | Active | Active | – | – | – | – | – | – | CC(=O)N[C@@H](Cc1ccccc1)C(=O)NCC(=O)CCC(=O)O[C@@H]1C[C@H](C)CCC1C(C)C (stereo partly drawn) | – | – | –
15.59 | 28.89 | – | – | – | – | – | – | – | – | – | – | – | – | COC(=O)CCC(=O)CNC(=O)[C@H](Cc1cnc[nH]1)NC(C)=O | – | – | –
34.71 | 52.96 | 2.9 | 313 | 13.7 | 295 | Active | Active | 0.38 | 4.42 | 11.9 | 594 | Active | Active | COC(=O)CCC(=O)CNC(=O)[C@H](Cc1ccccc1)NC(C)=O | 3 | Active | inactive
44.01 | 57.58 | – | – | – | – | Active | Active | – | – | – | – | – | – | CCOC(=O)CCC(=O)CNC(=O)[C@H](Cc1ccccc1)NC(C)=O | – | – | –
